In ChEMBL document CHEMBL3045677, “Sulfonamide-1,2,4-thiadiazole derivatives as antifungal and antibacterial agents: synthesis, biological evaluation, lipophilicity, and conformational studies” (2010):
Values after ≈ are worked out from the molar mass of the structure shown.

Columns and labels:
Escherichia coli [1] = assay: Antibacterial activity against Escherichia coli ATCC 35210 at […] degC measured after 24 hr by microdilution method; assay type: functional; settings: ATCC 35210, 24 h
Method in brief: (§1)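 Bacteria suspended in sterile saline at 1.0×10⁵ CFU/ml and added at 1.0×10⁴ CFU per well to LB broth with compound (1 mg/ml) in 96-well plates. Incubated 24 h at […] °C. MIC was the lowest concentration without visible growth under a binocular microscope. OD 655 nm was read against a blank and a positive control.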

Escherichia coli [2] = assay: Antibacterial activity against Escherichia coli ATCC 35210 at […] degC measured after 72 hr by microdilution method; assay type: functional; settings: ATCC 35210, 72 h
Method in brief: (§2)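 Bactericidal endpoint: after the 24 h broth microdilution (1.0×10⁴ CFU per well, LB broth, […] °C), wells were serially subcultured into plates of fresh broth and incubated a further 72 h. MBC was the lowest concentration with no visible growth, taken as 99.5% killing of the original inoculum.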

Listeria monocytogenes [3] = assay: Antibacterial activity against Listeria monocytogenes NCTC 7973 at […] degC measured after 24 hr by microdilution method; assay type: functional; settings: NCTC 7973, 24 h; method in brief: as §1
Proteus mirabilis [4] = assay: Antibacterial activity against Proteus mirabilis at […] degC measured after 24 hr by microdilution method; assay type: functional; method in brief: as §1
Bacillus cereus [5] = assay: Antibacterial activity against clinical isolate Bacillus cereus at […] degC measured after 24 hr by microdilution method; assay type: functional; method in brief: as §1
Micrococcus flavus [6] = assay: Antibacterial activity against Micrococcus flavus ATCC 10240 at […] degC measured after 72 hr by microdilution method; assay type: functional; settings: ATCC 10240, 72 h; method in brief: as §2
Staphylococcus aureus [7] = assay: Antibacterial activity against Staphylococcus aureus ATCC 6538 at […] degC measured after 72 hr by microdilution method; assay type: functional; settings: ATCC 6538, 72 h; method in brief: as §2
Aspergillus versicolor = assay: Antifungal activity against Aspergillus versicolor ATCC 11730 at 28 degC measured after 72 hr by microdilution method; assay type: functional; settings: ATCC 11730, 72 h
Method in brief: (§3)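 Fungi were kept on malt agar at 4 °C. Spores were washed off with sterile 0.85% saline containing 0.1% Tween 80 and adjusted to about 1.0×10⁵ per well. Compounds were dissolved in DMSO (1 mg/ml stock) and serially diluted in malt broth with inoculum in 96-well plates, 72 h at 28 °C, for MIC. MFC came from subculture into fresh broth for a further 72 h at 28 °C.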

Staphylococcus aureus [8] = assay: Antibacterial activity against Staphylococcus aureus ATCC 6538 at […] degC measured after 24 hr by microdilution method; assay type: functional; settings: ATCC 6538, 24 h; method in brief: as §1
Aspergillus fumigatus = assay: Antifungal activity against plant isolate Aspergillus fumigatus at 28 degC measured after 72 hr by microdilution method; assay type: functional; method in brief: as §3
Proteus mirabilis [9] = assay: Antibacterial activity against Proteus mirabilis at […] degC measured after 72 hr by microdilution method; assay type: functional; method in brief: as §2
Bacillus cereus [10] = assay: Antibacterial activity against clinical isolate Bacillus cereus at […] degC measured after 72 hr by microdilution method; assay type: functional; method in brief: as §2
Pseudomonas aeruginosa [11] = assay: Antibacterial activity against Pseudomonas aeruginosa ATCC 27853 at […] degC measured after 72 hr by microdilution method; assay type: functional; settings: ATCC 27853, 72 h; method in brief: as §2
Penicillium ochrochloron = assay: Antifungal activity against Penicillium ochrochloron ATCC 9112 at 28 degC measured after 72 hr by microdilution method; assay type: functional; settings: ATCC 9112, 72 h; method in brief: as §3
Talaromyces funiculosus = assay: Antifungal activity against Talaromyces funiculosus ATCC 36839 at 28 degC measured after 72 hr by microdilution method; assay type: functional; settings: ATCC 36839, 72 h; method in brief: as §3
Aspergillus flavus = assay: Antifungal activity against Aspergillus flavus ATCC 9643 at 28 degC measured after 72 hr by microdilution method; assay type: functional; settings: ATCC 9643, 72 h; method in brief: as §3
Micrococcus flavus [12] = assay: Antibacterial activity against Micrococcus flavus ATCC 10240 at […] degC measured after 24 hr by microdilution method; assay type: functional; settings: ATCC 10240, 24 h; method in brief: as §1
Salmonella typhimurium [13] = assay: Antibacterial activity against Salmonella enterica subsp. enterica serovar TyphimuriumATCC 13311 at […] degC measured after 72 hr by microdilution method; assay type: functional, Salmonella enterica subsp. enterica serovar Typhimurium; settings: ATCC 13311, 72 h; method in brief: as §2
Trichoderma viride = assay: Antifungal activity against Hypocrea rufa IAM 5061 at 28 degC measured after 72 hr by microdilution method; assay type: functional; settings: IAM 5061, 72 h; method in brief: as §3
Fulvia fulva = assay: Antifungal activity against Passalora fulva TK5318 at 28 degC measured after 72 hr by microdilution method; assay type: functional; settings: TK5318, 72 h; method in brief: as §3
Salmonella typhimurium [14] = assay: Antibacterial activity against Salmonella enterica subsp. enterica serovar Typhimurium ATCC 13311 at […] degC measured after 24 hr by microdilution method; assay type: functional; settings: ATCC 13311, 24 h; method in brief: as §1
Listeria monocytogenes [15] = assay: Antibacterial activity against Listeria monocytogenes NCTC 7973 at […] degC measured after 72 hr by microdilution method; assay type: functional; settings: NCTC 7973, 72 h; method in brief: as §2
Aspergillus niger = assay: Antifungal activity against Aspergillus niger ATCC 6275 at 28 degC measured after 72 hr by microdilution method; assay type: functional; settings: ATCC 6275, 72 h; method in brief: as §3
Pseudomonas aeruginosa [16] = assay: Antibacterial activity against Pseudomonas aeruginosa ATCC 27853 at […] degC measured after 24 hr by microdilution method; assay type: functional; settings: ATCC 27853, 24 h; method in brief: as §1

| SMILES | MIC (Escherichia coli [1]) [µM] | MBC (Escherichia coli [2]) [µM] | MIC (Listeria monocytogenes [3]) [µM] | MIC (Proteus mirabilis [4]) [µM] | MIC (Bacillus cereus [5]) [µM] | MBC (Micrococcus flavus [6]) [µM] | MBC (Staphylococcus aureus [7]) [µM] | MFC (Aspergillus versicolor) [µM] | MIC (Aspergillus versicolor) [µM] | MIC (Staphylococcus aureus [8]) [µM] | MFC (Aspergillus fumigatus) [µM] | MIC (Aspergillus fumigatus) [µM] | MBC (Proteus mirabilis [9]) [µM] | MBC (Bacillus cereus [10]) [µM] | MBC (Pseudomonas aeruginosa [11]) [µM] | MFC (Penicillium ochrochloron) [µM] | MIC (Penicillium ochrochloron) [µM] | MFC (Talaromyces funiculosus) [µM] | MIC (Talaromyces funiculosus) [µM] | MFC (Aspergillus flavus) [µM] | further results |
| --- | --- | --- | --- | --- | --- | --- | --- | --- | --- | --- | --- | --- | --- | --- | --- | --- | --- | --- | --- | --- | --- |
| COc1cc(Cc2nnc(Nc3ccc(C(F)(F)F)cc3)s2)c(S(=O)(=O)N2CCN(C)CC2)cc1OC | 17.9 (≈ 9.98 µg/mL) | 17.9 (≈ 9.98 µg/mL) | 17.9 (≈ 9.98 µg/mL) | 17.9 (≈ 9.98 µg/mL) | 17.9 (≈ 9.98 µg/mL) | 35.8 (≈ 20 µg/mL) | 35.8 (≈ 20 µg/mL) | 35.8 (≈ 20 µg/mL) | 17.9 (≈ 9.98 µg/mL) | 17.9 (≈ 9.98 µg/mL) | 17.9 (≈ 9.98 µg/mL) | 8.9 (≈ 4.96 µg/mL) | 35.8 (≈ 20 µg/mL) | 17.9 (≈ 9.98 µg/mL) | 35.8 (≈ 20 µg/mL) | 35.8 (≈ 20 µg/mL) | 17.9 (≈ 9.98 µg/mL) | 17.9 (≈ 9.98 µg/mL) | 8.9 (≈ 4.96 µg/mL) | 35.8 (≈ 20 µg/mL) | MIC (Aspergillus flavus): 17.9 µM (≈ 9.98 µg/mL); MIC (Micrococcus flavus [12]): 17.9 µM (≈ 9.98 µg/mL); MBC (Salmonella typhimurium [13]): 35.8 µM (≈ 20 µg/mL); MFC (Trichoderma viride): 17.9 µM (≈ 9.98 µg/mL); MIC (Trichoderma viride): 8.9 µM (≈ 4.96 µg/mL); MFC (Fulvia fulva): 17.9 µM (≈ 9.98 µg/mL); MIC (Fulvia fulva): 8.9 µM (≈ 4.96 µg/mL); MIC (Salmonella typhimurium [14]): 17.9 µM (≈ 9.98 µg/mL); MBC (Listeria monocytogenes [15]): 35.8 µM (≈ 20 µg/mL); MFC (Aspergillus niger): 35.8 µM (≈ 20 µg/mL); MIC (Aspergillus niger): 17.9 µM (≈ 9.98 µg/mL); MIC (Pseudomonas aeruginosa [16]): 17.9 µM (≈ 9.98 µg/mL) |
| CC1(C)S[C@@H]2[C@H](NC(=O)[C@H](N)c3ccccc3)C(=O)N2[C@H]1C(=O)O [AMPICILLIN] | 372 (≈ 130 µg/mL) | 492 (≈ 172 µg/mL) | 372 (≈ 130 µg/mL) | 372 (≈ 130 µg/mL) | 248 (≈ 86.7 µg/mL) | 372 (≈ 130 µg/mL) | 372 (≈ 130 µg/mL) | – | – | 248 (≈ 86.7 µg/mL) | – | – | 492 (≈ 172 µg/mL) | 372 (≈ 130 µg/mL) | 1240 (≈ 433 µg/mL) | – | – | – | – | – | MIC (Micrococcus flavus [12]): 248 µM (≈ 86.7 µg/mL); MBC (Salmonella typhimurium [13]): 492 µM (≈ 172 µg/mL); MIC (Salmonella typhimurium [14]): 248 µM (≈ 86.7 µg/mL); MBC (Listeria monocytogenes [15]): 744 µM (≈ 260 µg/mL); MIC (Pseudomonas aeruginosa [16]): 744 µM (≈ 260 µg/mL) |
| c1ccc(-c2ccc(C(c3ccccc3)n3ccnc3)cc2)cc1 (stereo unspecified) [BIFONAZOLE] | – | – | – | – | – | – | – | 640 (≈ 199 µg/mL) | 320 (≈ 99.3 µg/mL) | – | 640 (≈ 199 µg/mL) | 480 (≈ 149 µg/mL) | – | – | – | 640 (≈ 199 µg/mL) | 480 (≈ 149 µg/mL) | 800 (≈ 248 µg/mL) | 640 (≈ 199 µg/mL) | 640 (≈ 199 µg/mL) | MIC (Aspergillus flavus): 480 µM (≈ 149 µg/mL); MFC (Trichoderma viride): 800 µM (≈ 248 µg/mL); MIC (Trichoderma viride): 640 µM (≈ 199 µg/mL); MFC (Fulvia fulva): 640 µM (≈ 199 µg/mL); MIC (Fulvia fulva): 320 µM (≈ 99.3 µg/mL); MFC (Aspergillus niger): 640 µM (≈ 199 µg/mL); MIC (Aspergillus niger): 480 µM (≈ 149 µg/mL) |
| CC(=O)N1CCN(c2ccc(OCC3COC(Cn4ccnc4)(c4ccc(Cl)cc4Cl)O3)cc2)CC1 (stereo unspecified) [KETOCONAZOLE] | – | – | – | – | – | – | – | 950 (≈ 505 µg/mL) | 380 (≈ 202 µg/mL) | – | 950 (≈ 505 µg/mL) | 380 (≈ 202 µg/mL) | – | – | – | 3800 (≈ 2020 µg/mL) | 3800 (≈ 2020 µg/mL) | 950 (≈ 505 µg/mL) | 380 (≈ 202 µg/mL) | 3800 (≈ 2020 µg/mL) | MIC (Aspergillus flavus): 2850 µM (≈ 1510 µg/mL); MFC (Trichoderma viride): 5700 µM (≈ 3030 µg/mL); MIC (Trichoderma viride): 4750 µM (≈ 2520 µg/mL); MFC (Fulvia fulva): 950 µM (≈ 505 µg/mL); MIC (Fulvia fulva): 380 µM (≈ 202 µg/mL); MFC (Aspergillus niger): 950 µM (≈ 505 µg/mL); MIC (Aspergillus niger): 380 µM (≈ 202 µg/mL) |
| CN[C@@H]1[C@H](O[C@H]2[C@H](O[C@H]3[C@H](O)[C@@H](O)[C@H](N=C(N)N)[C@@H](O)[C@@H]3N=C(N)N)O[C@@H](C)[C@]2(O)C=O)O[C@@H](CO)[C@H](O)[C@H]1O [STREPTOMYCIN] | 172 (≈ 100 µg/mL) | 344 (≈ 200 µg/mL) | 258 (≈ 150 µg/mL) | 172 (≈ 100 µg/mL) | 43 (≈ 25 µg/mL) | 172 (≈ 100 µg/mL) | 344 (≈ 200 µg/mL) | – | – | 172 (≈ 100 µg/mL) | – | – | 344 (≈ 200 µg/mL) | 86 (≈ 50 µg/mL) | 344 (≈ 200 µg/mL) | – | – | – | – | – | MIC (Micrococcus flavus [12]): 86 µM (≈ 50 µg/mL); MBC (Salmonella typhimurium [13]): 344 µM (≈ 200 µg/mL); MIC (Salmonella typhimurium [14]): 172 µM (≈ 100 µg/mL); MBC (Listeria monocytogenes [15]): 516 µM (≈ 300 µg/mL); MIC (Pseudomonas aeruginosa [16]): 172 µM (≈ 100 µg/mL) |
